# Source: ChEMBL document CHEMBL2086229, “Synthesis and biological activities of 4-substituted pyrrolo[2,3-a]carbazole Pim kinase inhibitors” (Eur J Med Chem, 2012)
# Calls of active or inactive are those of the source. The calls are words filed in the database; no cut-off is given here.
# Columns and labels:
# [1] = Antiproliferative activity against human fibroblasts after 48 hrs by resazurin reduction test; type: cell-based; conditions: Fibroblast
# How it was run: (§1)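 Cells kept as monolayers in Glutamax MEM with Earle's salts, 10% fetal calf serum, sodium pyruvate, non-essential amino acids and gentamicin, 37 °C, 5% CO2. Seeded at 5 × 10³ cells/well, adhered 16 h, then given drug from 20 mM DMSO stock for 48 h continuously. Resazurin (25 μg/mL, 1 h, 37 °C) fluorescence read at ex 530/em 590 nm. IC50 taken from concentration–survival curve versus control wells, blank subtracted.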
# [2] = target: T1, Serine/threonine-protein kinase pim-3 (Homo sapiens, UniProt Q86V86); assay: Inhibition of human Pim3 using RSRHSSYPAGT as substrate
# [3] = target: Serine/threonine-protein kinase pim-2 (Homo sapiens) (UniProt Q9P1W9); assay: Inhibition of human Pim2 using RSRHSSYPAGT as substrate assessed as residual activity at 1 uM
# PC-3 [4] = assay: Antiproliferative activity against human PC3 cells after 48 hrs by resazurin reduction test; type: functional, cell-based; how it was run: as §1
# [5] = target: T1, Serine/threonine-protein kinase pim-3; assay: Inhibition of human Pim3 using RSRHSSYPAGT as substrate assessed as residual activity at 10 uM
# PA-1 [6] = assay: Antiproliferative activity against human PA1 cells after 48 hrs by resazurin reduction test; type: functional, cell-based; how it was run: as §1
# [7] = target: T1, Serine/threonine-protein kinase pim-3; assay: Inhibition of human Pim3 using RSRHSSYPAGT as substrate assessed as residual activity at 1 uM
# DU-145 = assay: Antiproliferative activity against human DU145 cells after 48 hrs by resazurin reduction test; type: functional, cell-based; how it was run: as §1
# [8] = target: Serine/threonine-protein kinase pim-2 (Homo sapiens) (UniProt Q9P1W9); assay: Inhibition of human Pim2 using RSRHSSYPAGT as substrate assessed as residual activity at 10 uM
# [9] = target: T2, Serine/threonine-protein kinase pim-1 (Homo sapiens, UniProt P11309); assay: Inhibition of human Pim1 using RSRHSSYPAGT as substrate assessed as residual activity at 1 uM
# Target sequence in this assay (P11309 whole entry, looked up): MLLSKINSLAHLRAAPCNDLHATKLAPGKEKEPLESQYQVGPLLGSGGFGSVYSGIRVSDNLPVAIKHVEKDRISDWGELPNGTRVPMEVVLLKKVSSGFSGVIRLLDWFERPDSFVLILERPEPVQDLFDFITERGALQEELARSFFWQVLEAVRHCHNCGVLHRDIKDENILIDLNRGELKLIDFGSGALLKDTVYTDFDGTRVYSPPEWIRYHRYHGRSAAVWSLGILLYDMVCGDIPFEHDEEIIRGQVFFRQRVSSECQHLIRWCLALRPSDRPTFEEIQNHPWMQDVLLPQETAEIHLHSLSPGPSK
# [10] = target: T2, Serine/threonine-protein kinase pim-1; assay: Inhibition of human Pim1 using RSRHSSYPAGT as substrate assessed as residual activity at 10 uM
# Target sequence in this assay (P11309 whole entry, looked up): as above
# PA-1 [11] = assay: Antiproliferative activity against human PA1 cells assessed as growth inhibition at 1 uM after 48 hrs by resazurin reduction test; type: functional, cell-based
# How it was run: (§2)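 PA1 and PC3 cells seeded at 5 × 10³ per well, adhered 16 h, then exposed 48 h continuously to a single drug concentration (1 or 10 μM) from 20 mM DMSO stock. Growth read by resazurin reduction (25 μg/mL, 1 h, 37 °C), fluorescence ex 530/em 590 nm, as survival relative to control wells after blank subtraction.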
# PC-3 [12] = assay: Antiproliferative activity against human PC3 cells assessed as growth inhibition at 10 uM after 48 hrs by resazurin reduction test; type: functional, cell-based; how it was run: as §2
# PA-1 [13] = assay: Antiproliferative activity against human PA1 cells assessed as growth inhibition at 10 uM after 48 hrs by resazurin reduction test; type: functional, cell-based; how it was run: as §2
# PC-3 [14] = assay: Antiproliferative activity against human PC3 cells assessed as growth inhibition at 1 uM after 48 hrs by resazurin reduction test; type: functional, cell-based; how it was run: as §2
# [15] = target: T2, Serine/threonine-protein kinase pim-1; assay: Inhibition of human Pim1 using RSRHSSYPAGT as substrate
# Target sequence in this assay (P11309 whole entry): as the sequence (P11309 whole entry, looked up) above
# Serine/threonine-protein kinase pim-2 (Homo sapiens), sequence (Q9P1W9 whole entry, looked up): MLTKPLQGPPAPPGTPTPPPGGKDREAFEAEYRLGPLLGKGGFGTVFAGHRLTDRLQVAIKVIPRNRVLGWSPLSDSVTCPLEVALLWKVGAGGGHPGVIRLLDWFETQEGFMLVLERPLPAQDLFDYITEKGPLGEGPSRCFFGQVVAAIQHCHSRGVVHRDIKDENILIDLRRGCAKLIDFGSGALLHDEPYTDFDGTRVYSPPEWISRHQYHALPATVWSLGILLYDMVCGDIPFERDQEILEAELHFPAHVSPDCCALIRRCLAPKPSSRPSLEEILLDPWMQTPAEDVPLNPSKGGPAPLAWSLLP
SMILES,IC50 [1] [µM],IC50 [2] [µM],Activity [3] [%],growth inhibition (GI) (PC-3 [4]),Activity [5] [%],growth inhibition (GI) (PA-1 [6]),Activity [7] [%],growth inhibition (GI) (DU-145),Activity [8] [%],Activity [9] [%],Activity [10] [%],growth inhibition (GI) (PA-1 [11]),growth inhibition (GI) (PC-3 [12]),growth inhibition (GI) (PA-1 [13]),growth inhibition (GI) (PC-3 [14]),"IC50 (PC-3 [4]; PC-3, 48 h) [µM]",IC50 [15] [µM],"IC50 (PA-1 [6]; PA-1, 48 h) [µM]","IC50 (DU-145; DU-145, 48 h) [µM]"
O=Cc1c[nH]c2c1ccc1c3ccccc3[nH]c12,21,–,–,–,–,–,–,–,–,–,–,–,–,–,–,–,–,–,–
COC(=O)c1cc2c([nH]c3cccc(N)c32)c2[nH]ccc12,–,0.41,93,inactive,16,inactive,40,inactive,77,90,39,–,–,–,–,–,–,–,–
Nc1cccc2[nH]c3c(cc(C(=O)O)c4cc[nH]c43)c12,–,–,101,–,55,–,103,–,89,103,87,inactive,inactive,inactive,inactive,–,–,–,–
O=C(O)c1cc2c3ccccc3[nH]c2c2[nH]ccc12,–,–,100,–,65,–,101,–,93,90,70,inactive,inactive,inactive,inactive,–,–,–,–
COC(=O)c1cc2c3ccccc3[nH]c2c2[nH]ccc12,8,0.5,95,–,24,–,47,–,75,57,15,–,–,–,–,6,3,27,> 50
